Screening results as filed in PubChem.
TRPC4 agonist – TRPC4 (mouse) channel activation; Q9QUQ5; HEK293 TRPC4beta/mu-opioid, Fluo4 calcium fluorescence; active compounds read high; B-score at 10 µM; 310,000 tested, 0.49% active; AID 2237;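 active = B-score above 5 SD of library B-scores, and initial fluorescence ratio not above library mean plus 5 SD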;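 note: positive B-score marks a calcium rise read as TRPC4 activation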
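Technique: kinetic Fluo4 calcium fluorescence; Test system: TRPC4beta and mu-opioid receptor HEK293 stable cells; Measure: B-scored integrated calcium fluorescence ratio; Benchmarks: low control buffer alone, high control maximal DAMGO; Schedule: 45 min room-temperature Fluo4 loading, 110 s read.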
TRPC6 inhibitor – blocks the mouse TRPC6 cation channel; AID 2553; 310,000 tested, 1.1% active; HEK293-TRPC6, membrane potential dye, ACh-evoked depolarization; active compounds read low; B-score at 10 µM;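 active = B-score under library mean minus 3 SD, initial fluorescence not abnormally high, positive integrated signal ratio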;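 note: B-score derived from integrated fluorescence ratio over the kinetic read; more negative B-score means stronger inhibition of depolarization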
DSG3 Ab inh – human desmoglein-3 autoantibody binding inhibition | P32926 | DSG3-coupled beads, scFv-anti-DSG3-GFP binding, flow cytometry; active compounds read low | binding (percent of control), % at 10 µM | 310,000 tested, 0.48% active | AID 588358;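 active = binding more than 3 SD below its plate's average and above zero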;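 note: hits lower antibody fragment binding to DSG3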
Target sequence (P32926 whole entry, looked up, the tested form may be a part): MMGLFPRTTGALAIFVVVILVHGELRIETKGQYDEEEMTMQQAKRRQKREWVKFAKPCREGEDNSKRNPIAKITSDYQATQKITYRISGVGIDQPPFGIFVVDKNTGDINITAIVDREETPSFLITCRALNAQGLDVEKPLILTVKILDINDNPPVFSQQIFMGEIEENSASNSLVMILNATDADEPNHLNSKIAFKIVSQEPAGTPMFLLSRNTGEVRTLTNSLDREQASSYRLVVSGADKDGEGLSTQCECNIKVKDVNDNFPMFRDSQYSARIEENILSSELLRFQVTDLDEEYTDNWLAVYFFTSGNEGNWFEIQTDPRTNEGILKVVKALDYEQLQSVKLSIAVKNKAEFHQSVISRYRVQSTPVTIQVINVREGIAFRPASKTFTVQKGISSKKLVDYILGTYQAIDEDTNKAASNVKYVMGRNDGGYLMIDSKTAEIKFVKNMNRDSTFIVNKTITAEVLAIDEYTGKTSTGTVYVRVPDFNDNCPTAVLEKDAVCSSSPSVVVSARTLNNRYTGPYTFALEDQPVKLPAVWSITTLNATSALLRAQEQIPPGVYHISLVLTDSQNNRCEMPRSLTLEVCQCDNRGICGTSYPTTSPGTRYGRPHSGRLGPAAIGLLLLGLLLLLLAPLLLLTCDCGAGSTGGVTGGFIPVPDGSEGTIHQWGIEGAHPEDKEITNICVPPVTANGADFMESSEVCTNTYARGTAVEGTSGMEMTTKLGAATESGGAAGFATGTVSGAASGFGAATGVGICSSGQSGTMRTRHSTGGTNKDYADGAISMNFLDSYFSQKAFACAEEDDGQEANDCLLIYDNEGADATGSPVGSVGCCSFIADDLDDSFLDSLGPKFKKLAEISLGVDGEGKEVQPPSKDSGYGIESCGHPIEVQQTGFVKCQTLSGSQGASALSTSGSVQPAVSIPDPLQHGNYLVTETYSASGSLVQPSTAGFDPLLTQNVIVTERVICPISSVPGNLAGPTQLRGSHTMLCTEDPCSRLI
TRPC4 inh – blocks the mouse TRPC4 cation channel. 300,000 tested, 0.39% active. AID 2247. HEK293 TRPC4beta/mu-opioid, DAMGO-evoked Fluo4 calcium flux; active compounds read low. Q9QUQ5. B-score at 10 µM;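 active = B-score over 3 SD under the library average, no early fluorescence shift, positive overall ratio signal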
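material = TRPC4beta/mu-opioid receptor HEK293 cell line | probe or stimulus = sequential submaximal and maximal DAMGO stimulation | compound dosing = one concentration per compound | measured by = Fluo4 Ca2+ flux fluorescence | evaluation = integrated fluorescence ratio relative to baseline, converted to per-well B score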
TRPC4 PAM – allosteric potentiators of mouse TRPC4 channel; B-score at 10 µM; HEK293 TRPC4beta/mu-opioid, DAMGO EC20, Fluo-4 Ca2+ flux; active compounds read high; 310,000 tested, 0.42% active; AID 2227;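 active = B-score of calcium response area above 5 SD of library B-scores, with initial fluorescence ratio within 5 SD of library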
TRPC6 activator – activators of mouse TRPC6 channel. 310,000 tested, 0.13% active. AID 2550. B-score at 10 µM. HEK293-TRPC6 membrane potential dye fluorescence; active compounds read high. Q61143;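 active = B-score of the integrated fluorescence ratio above library mean plus 3 SD, and starting fluorescence ratio within library mean plus 5 SD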;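 note: higher score means more depolarization so channel activation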
A number is an active result; n = inactive; x = no result shown. Hits are enriched below; roughly 2.5% of the tested compounds scored in any of these assays.

SMILES	TRPC4 agonist	TRPC6 inhibitor	DSG3 Ab inh	TRPC4 inh	TRPC4 PAM	TRPC6 activator
CNc1nc(-c2ccc3c(c2)CCN3C(=O)CC(C)(C)C)c(C)s1	n	n	n	n	n	n
CC(C)(C)NC(=O)Cc1ccc(S(=O)(=O)N2CCCC2)s1	n	n	75.2	n	n	n
N=c1c2c(ncn1Cc1ccco1)Oc1c(ccc3ccccc13)C2c1ccccc1 (configuration not stated)	n	n	n	n	n	n
O=C(Nc1cccc(Cl)c1)c1cnn2cccnc12	n	n	n	x	34	n
Fc1ccc(-n2cc(-c3ccccc3)c3c(N4CCOCC4)ncnc32)cc1	n	n	n	n	15	n
Cc1ccc(-c2ccc3c(c2)S(=O)(=O)c2ccccc2C3=O)cc1	n	n	x	n	29	n
CCOC(=O)N1CCN(C2=Nc3cccc4cccc2c34)CC1	n	-7.4	n	n	n	n
CSc1nc(C2CC2)cc(-c2cccs2)c1C#N	n	n	8.8	n	n	n
O=C1NC2(CCCCO2)CO1 (configuration not stated)	n	n	n	n	n	n
CC1CCc2sc(C(=O)N/N=C/c3ccc(O)cc3)cc2C1 (configuration not stated)	n	n	n	n	n	n
COc1ccc(S(=O)(=O)N2CCCCC2)cc1NC(=O)c1cncc(Br)c1	x	x	n	x	x	x
CCOc1ccc(C(=O)NCc2ccc3c(c2)OCO3)cc1OCC	n	n	n	n	n	n
COCCCn1c(=O)c2sccc2n(Cc2ccccc2)c1=O	n	n	n	n	n	n
CCOC(=O)N/N=C/c1cn(Cc2ccc(Cl)cc2)c2ccccc12	n	n	-28	n	n	n
O=C(OCC(=O)N1CCCC1=O)C1COc2ccccc2O1 (configuration not stated)	n	n	n	n	n	n
CCOC(=O)Nc1ccc(OC(=O)Oc2ccc(NC(=O)OCC)cc2)cc1	x	x	78	x	x	x
O=C(CN1CCCCCC1)Nc1ccccc1Oc1ccccc1	n	n	n	-6	n	n
COc1ccc(CNCc2cccc(Oc3ccccc3)c2)cc1	n	n	n	-6	n	n
NS(=O)(=O)c1ccc(NC(=O)CN2CCCN(S(=O)(=O)c3ccc(F)cc3)CC2)cc1	n	n	n	n	n	n
O=C(NCCc1ccc(Cl)cc1)C1CCCO1 (configuration not stated)	n	n	n	n	n	n
COc1cc(C(C(=O)NC2CCCC2)N(CCO)C(=O)Cn2nnc(-c3ccc(C)o3)n2)ccc1O (configuration not stated)	n	n	x	n	n	n
O=C(NCc1ccccc1)c1ccc(C(=O)NCc2ccccc2)cc1	x	x	79	x	x	x
CCCn1ncc(CN2CCC(n3nccc3NC(=O)c3ccccc3OC)CC2)c1C	n	n	n	n	n	n
CCCNCc1cc(Br)ccc1OCC(=O)NCCc1ccccc1	n	n	n	-6	n	n
CCOC(=O)N/N=C/c1cn(CCCOc2ccc(C)cc2)c2ccccc12	n	n	-31	n	n	n
SMILES	TRPC4 agonist	TRPC6 inhibitor	DSG3 Ab inh	TRPC4 inh	TRPC4 PAM	TRPC6 activator
OCC1(CCc2ccccc2)CCN(Cc2cccn2-c2cccnc2)CC1	57	n	n	n	n	n
CC(=O)n1cc([C@H]2C=C(C(=O)NCc3ccccc3)O[C@@H](OCc3ccc(CO)cc3)C2)c2ccccc21	244	n	n	n	n	n
Cc1cccc2c(=O)cc(C)n(CC(=O)N3CCOCC3)c12	n	n	n	n	n	n
Cc1noc(C)c1S(=O)(=O)N1CCC(C(=O)N2CCC(C)CC2)CC1	n	n	n	n	n	n
O=C(NCC1CCCO1)c1cc2cc(Cl)ccc2[nH]1 (configuration not stated)	n	n	n	n	n	n
Cc1ccccc1NC(=O)CN1C(=O)N/C(=C\c2ccccc2OCc2ccc(C(=O)O)cc2)C1=O	n	n	x	n	n	n
Clc1cccc2c3c([nH]c12)CCNC3	n	n	n	n	16	n
CCn1cc(CN2CCCC(C(=O)Nc3ccc(-c4nc5ccccc5[nH]4)cc3)C2)c(C)n1 (configuration not stated)	206	n	n	n	n	n
c1ccc(CC2CCN(C3=Nc4cccc5cccc3c45)CC2)cc1	n	-6.1	n	n	n	n
O=C(Nc1nc2ccccc2n1CCOc1ccccc1)c1ccco1	n	n	n	n	n	n
CCCn1c(C)nc2c(c1=O)c1nc3ccccc3nc1n2CCC1=CCCCC1	n	n	n	n	n	n
CCOCCSC1=C(C#N)C(c2cccs2)C(C(C)=O)=C(C)N1 (configuration not stated)	n	n	n	-6	n	n
CCOC(=O)N1CCC(N2Cc3cccc(C(=O)NCc4ccccc4OC)c3C2=O)CC1	n	-7.35	x	n	n	n
CCCCN(C)CCNC(=O)C1CCN(S(=O)(=O)c2cccc3nsnc23)CC1	n	n	n	n	11	n
Cc1nn(C)c(C)c1Sc1ccc(Br)cc1	n	n	n	-6	n	n
CN1CCCN(Cc2cccc3ccccc23)CC1	n	n	n	n	23	n
CCCn1c(=O)c(C(=O)NNC(=O)c2ccccc2Cl)c(O)c2ccccc21	48	n	n	n	n	n
CC12CCC(=O)N1C(C(=O)Nc1nnc(SCc3ccccc3F)s1)CS2 (configuration not stated)	n	n	n	n	n	n
O=C(CCN1CCN(c2ccccc2)CC1)N/N=C/c1ccc(O)c(O)c1O	n	n	80	n	n	n
Cc1oc2cc3oc(=O)c(CCC(=O)N4C[C@H]5C[C@@H](C4)c4cccc(=O)n4C5)c(C)c3cc2c1C	n	n	n	n	n	n
CC(C)(C)c1ccc(C(=O)N2CCC(=O)N(C(COCc3ccccc3)Cc3ccccc3)CC2)cc1 (configuration not stated)	50	n	n	n	n	n
Nc1nonc1-n1nnc(C(=O)N/N=C/c2ccc(OCc3ccccc3F)cc2)c1CN1CCCCC1	n	n	-3.4	n	n	n
COc1ccc(/C(N)=N/OC(=O)C2CCCCC2)cc1	n	n	n	n	n	n
CC(C)(C)NC(=O)CN1CCN(C(=O)CCl)CC1	n	n	n	n	n	n
Cc1ccc(N2C(=O)/C(=C/c3cccnc3)SC2=S)cc1	n	n	88.1	n	n	n
